Source: ChEMBL document CHEMBL5338743, “Identification of a Selective SCoR2 Inhibitor That Protects Against Acute Kidney Injury” (J Med Chem, 2023)
Active and inactive are the calls of the source. The calls are words filed in the database; no cut-off is given here.

Columns and labels:
[1] = Renal toxicity in mouse assessed as effect on anatomy of medulla at 120 mg/kg, ip treated for 18 hrs under basal conditions by H and E staining based analysis; format: organism-based; details: in vivo
Method in brief: (§1)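 Sham-operated mice given 120 mg/kg i.p. or vehicle; kidney cortex and medulla examined by H&E staining.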

[2] = tested on: Mus musculus; experiment: In vivo inhibition of AKR1B1 in mouse assessed as reduction in methyl glyoxylate metabolic activity in kidneys at 120 mg/kg body weight, ip administered as single dose into abdomen measured after 18 hrs; format: functional, organism-based
[3] = biological target: T1, Aldo-keto reductase family 1 member A1 (Homo sapiens) (UniProt P14550); experiment: Binding affinity to C-terminal 6His-tagged human recombinant SCoR2 AKR1A1 expressed in Escherichia coli BL21-CodonPlus competent cells assessed as melting temperature at +/- 250 uM incubated for 45 mins by SYPRO orange dye based DSF analysis (reference value: 48.3 degreeC)
T1 sequence (whole entry): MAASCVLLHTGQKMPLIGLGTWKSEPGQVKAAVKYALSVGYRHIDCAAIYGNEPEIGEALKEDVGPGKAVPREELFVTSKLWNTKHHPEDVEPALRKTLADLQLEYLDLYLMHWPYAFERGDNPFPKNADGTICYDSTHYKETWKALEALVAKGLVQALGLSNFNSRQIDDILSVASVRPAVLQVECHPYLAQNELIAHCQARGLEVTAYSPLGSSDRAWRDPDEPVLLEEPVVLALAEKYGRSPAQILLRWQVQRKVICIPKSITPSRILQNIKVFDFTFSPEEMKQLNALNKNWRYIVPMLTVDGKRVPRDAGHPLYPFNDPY
Method in brief: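 5 μM protein with or without 250 μM NADPH or NADP⁺ and 250 μM inhibitor; cofactor preincubated 15 min, then inhibitor 30 min at room temperature. 10X SYPRO Orange added; temperature ramped 25–70°C in 0.3°C steps. DMSO-matched controls (1%); duplicates.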

[4] = Renal toxicity in mouse assessed as effect on anatomy of cortex at 120 mg/kg, ip treated for 18 hrs under basal conditions by H and E staining based analysis; format: organism-based; details: in vivo; method in brief: as §1
[5] = tested on: Mus musculus; experiment: Protection against ischemia/reperfusion induced acute kidney injury in mouse assessed as reduction in blood urea nitrogen level at 120 mg/kg, ip pretreated for 18 hrs followed by kidney injury surgery and measured after 24 hrs; format: functional, organism-based; details: time 42.0 hrs
Method in brief: (§2)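 Male mice (9–11 weeks, 25–28 g) given i.p. dose 18 h before ischemia–reperfusion AKI surgery under isoflurane; serum taken 24 h after reperfusion. Creatinine and BUN measured by a clinical laboratory; DMSO-treated controls.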

[6] = biological target: T2, Aldo-keto reductase family 1 member A1 (Homo sapiens, UniProt P14550); experiment: Inhibition of C-terminal 6His-tagged human recombinant SCoR2 AKR1A1 expressed in Escherichia coli BL21-CodonPlus competent cells using SNO-CoA as substrate incubated for 2 mins in presence of NADPH
T2 sequence (P14550 whole entry): T1 sequence (whole entry)
Method in brief: (§3)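 Purified enzyme at 200 nM (SCoR2 with 100 μM SNO-CoA; AKR1B1 with 100 μM methylglyoxylate) in 50 mM phosphate pH 7.0 with serial inhibitor dilutions; started with 100 μM NADPH, 2 min. Rate from 340 nm decrease, normalized to 20 nM protein activity; IC50 fitted, n=3. Selectivity taken as AKR1B1/SCoR2 IC50 ratio.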

[7] = tested on: Kidney; experiment: Effect on SCoR2 protein expression in kidney of ischemia/reperfusion induced acute kidney injury mouse model at 120 mg/kg, ip pretreated for 18 hrs followed by kidney injury surgery and measured after 24 hrs by Western blot analysis; format: functional, organism-based; details: time 42.0 hrs
Method in brief: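 Mice given 120 mg/kg i.p. 18 h before I/R surgery; kidneys collected 24 h post-surgery. SCoR2 protein measured by western blot (4–20% gels, overnight primary antibody at 4°C, HRP secondary, ECL) and quantified; n=6, DMSO controls.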

[8] = tested on: Mus musculus; experiment: Protection against ischemia/reperfusion induced acute kidney injury in mouse assessed as reduction in PKM2 activity in kidney at 120 mg/kg, ip pretreated for 18 hrs followed by kidney injury surgery and measured after 24 hrs by colorimetric pyruvate kinase activity assay; details: time 42.0 hrs
[9] = Drug uptake in mouse serum at 120 mg/kg body weight, ip measured at 24 hrs post injection by HPLC/mass spectrometry analysis; format: ADME, organism-based; details: in vivo
Method in brief: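 Serum collected 24 h after i.p. injection; compound level measured by HPLC/mass spectrometry.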

[10] = tested on: Mus musculus; experiment: In vivo inhibition of SCoR2 in C57BL/6J mouse assessed as reduction in SNO-CoA metabolic activity in spleen at 120 mg/kg body weight, ip administered as single dose into abdomen measured after 18 hrs; format: functional, organism-based
Method in brief: (§4)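 Single i.p. injection into the mouse abdomen, DMSO vehicle; organs collected 18 h later. Tissues homogenized in 50 mM phosphate pH 7.0, 150 mM NaCl, EDTA/DTPA, then clarified; lysate started reactions with 200 μM SNO-CoA and 100 μM NADPH, 2 min, NADPH loss monitored, in triplicate. Compared with vehicle and SCoR2−/− kidneys.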

[11] = biological target: Aldo-keto reductase family 1 member B1 (Homo sapiens, UniProt P15121); experiment: Inhibition of C-terminal 6His-tagged human recombinant AKR1B1 expressed in Escherichia coli BL21-CodonPlus competent cells using methyl glyoxylate as substrate incubated for 2 mins in presence of NADPH; method in brief: as §3
[12] = tested on: Mus musculus; experiment: In vivo inhibition of SCoR2 in C57BL/6J mouse assessed as reduction in SNO-CoA metabolic activity in heart at 120 mg/kg body weight, ip administered as single dose into abdomen measured after 18 hrs; format: functional, organism-based; method in brief: as §4
[13] = tested on: Mus musculus; experiment: In vivo inhibition of SCoR2 in C57BL/6J mouse assessed as reduction in SNO-CoA metabolic activity in lung at 120 mg/kg body weight, ip administered as single dose into abdomen measured after 18 hrs; format: functional, organism-based; method in brief: as §4
[14] = tested on: Mus musculus; experiment: Protection against ischemia/reperfusion induced acute kidney injury in mouse assessed as increase in SNO-PKM2 level in kidney at 120 mg/kg, ip pretreated for 18 hrs followed by kidney injury surgery and measured after 24 hrs by Western blot analysis; format: functional, organism-based; details: time 42.0 hrs
Method in brief: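 Kidneys from sham or I/R mice (120 mg/kg i.p. or DMSO) homogenized in HEN buffer with MMTS, then SDS/MMTS blocking at 50°C for 20 min and acetone-precipitated. 2 mg lysate captured on thiopropyl-Sepharose with 50 mM ascorbate, 4 h in the dark; no-ascorbate controls. PKM2 detected by western blot and normalized to input PKM2, n=3.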

[15] = species: Homo sapiens; experiment: Selectivity index, ratio of IC50 for inhibition of human recombinant AKR1B1 expressed in Escherichia coli BL21-CodonPlus competent cells to IC50 for inhibition of human recombinant SCoR2 expressed in Escherichia coli BL21-CodonPlus competent cells; method in brief: as §3
[16] = In vivo inhibition of SCoR2 in C57BL/6J mouse assessed as reduction in SNO-CoA metabolic activity in kidneys at 120 mg/kg body weight, ip administered as single dose into abdomen measured after 18 hrs relative to control; format: functional; method in brief: as §4
[17] = tested on: Mus musculus; experiment: Protection against ischemia/reperfusion induced acute kidney injury in mouse assessed as reduction in serum creatinine level at 120 mg/kg, ip pretreated for 18 hrs followed by kidney injury surgery and measured after 24 hrs; format: functional, organism-based; details: time 42.0 hrs; method in brief: as §2
[18] = tested on: Mus musculus; experiment: In vivo inhibition of SCoR2 in C57BL/6J mouse assessed as reduction in SNO-CoA metabolic activity in liver at 120 mg/kg body weight, ip administered as single dose into abdomen measured after 18 hrs; format: functional, organism-based; method in brief: as §4

- Tm [3]: 46.6 °C
- IC50 [6]: 93 nM
- Drug uptake [9]: Active
- IC50 [11]: 903 nM
Compound: O=C1NC(=O)C2(N1)c1ccccc1-c1ccc(C3CC3)cc12 (stereo not drawn)
- Activity [1]: Non-Toxic
- inhibition [2]: inactive
- Activity [4]: Non-Toxic
- Activity [5]: Active
- Activity [7]: inactive
- Activity [8]: Active
- inhibition [10]: Active
- inhibition [12]: Active
- inhibition [13]: Active
- Activity [14]: Active
- Ratio IC50 [15]: 9.7
- inhibition in vivo at 120 mg/kg [16]: 80%
- Activity [17]: Active
- inhibition [18]: Active
